Results taken from ChEMBL document CHEMBL4007405 (J Med Chem, 2017).
pIC50: −log10 of the molar value. Positions of bridges follow the written chain, without caps; N, C: chain ends. Residues, ends and D or L forms follow the SMILES beside them.

How the values were obtained:
[1] = biological target: T1, Lethal factor (Bacillus anthracis) (UniProt P15917); assay: (§1) Inhibition of Bacillus anthracis lethal factor protease preincubated for 30 mins prior to addition of substrate containing fluorescent proteins CyPet and YPet measured every 2 mins for 3 hrs by FRET assay
T1 sequence (whole entry): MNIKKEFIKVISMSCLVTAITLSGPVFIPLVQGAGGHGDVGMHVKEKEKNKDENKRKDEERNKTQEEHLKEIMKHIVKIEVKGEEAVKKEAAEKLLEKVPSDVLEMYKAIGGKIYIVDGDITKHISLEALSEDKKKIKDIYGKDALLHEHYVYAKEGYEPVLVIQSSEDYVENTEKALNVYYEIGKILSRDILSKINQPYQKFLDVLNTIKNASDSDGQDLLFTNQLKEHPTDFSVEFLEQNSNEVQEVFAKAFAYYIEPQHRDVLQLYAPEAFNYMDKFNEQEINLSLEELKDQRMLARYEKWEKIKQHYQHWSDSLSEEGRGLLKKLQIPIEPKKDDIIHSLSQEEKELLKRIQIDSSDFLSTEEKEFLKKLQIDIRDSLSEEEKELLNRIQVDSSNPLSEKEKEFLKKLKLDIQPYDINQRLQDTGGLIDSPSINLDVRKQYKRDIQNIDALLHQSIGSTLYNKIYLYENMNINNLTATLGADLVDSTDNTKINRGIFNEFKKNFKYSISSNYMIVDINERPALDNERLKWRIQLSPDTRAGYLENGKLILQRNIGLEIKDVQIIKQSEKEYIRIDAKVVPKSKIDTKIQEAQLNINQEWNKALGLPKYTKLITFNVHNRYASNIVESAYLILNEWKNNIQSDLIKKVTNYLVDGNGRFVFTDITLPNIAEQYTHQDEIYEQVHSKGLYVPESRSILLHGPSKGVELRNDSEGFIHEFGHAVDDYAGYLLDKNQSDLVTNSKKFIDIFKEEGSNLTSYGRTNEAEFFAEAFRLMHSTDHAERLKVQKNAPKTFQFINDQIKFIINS
How it was run: (§2)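 Preincubated with peptide from 1 nM to 10 μM for 30 min at room temperature. CyPet–YPet substrate (LF consensus sequence with (GGS)6 linkers) then added to a final 10 nM. FRET read every 2 min for 3 h with excitation at 405 nm and emission ratio It/I0 at 535 nm. Initial velocities fitted to log(inhibitor)–response with variable Hill slope. Run in triplicate.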

Lethal factor [2] = biological target: T2, Lethal factor (Bacillus anthracis, UniProt P15917); assay: as §1; how it was run: as §2
T2 sequence (P15917 whole entry): T1 sequence (whole entry)

Lethal factor [3] = biological target: T2, Lethal factor
HeLa = assay: Cytotoxicity against human HeLa cells up to 100 uM after 48 hrs by MTT assay; format: cell-based
How it was run: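 HeLa cells grown in DMEM with 10% FBS, penicillin and streptomycin at 37° C, 5% CO2. About 3 × 10^3 cells per well were seeded for 24 h, washed with PBS, then exposed to peptides in DMEM/10% FBS for 48 h at 37° C. MTT was added for 2 h and formazan dissolved in DMSO. Absorbance read at 595 nm with 670 nm background subtracted.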

[4] = biological target: Disintegrin and metalloproteinase domain-containing protein 17 (Homo sapiens) (UniProt P78536); assay: Inhibition of recombinant human glycosylated his-tagged TACE catalytic domain (233 to 477 residues) assessed as inhibition of proteolytic activity preincubated for 30 mins prior to addition of Mca-Pro-Leu-Ala-Gln-Ala-Val-Dpa-Arg-Ser-Ser-Ser-Arg-NH2 as substrate measured every 2 mins for 3 hrs by fluorescence analysis
Sequence of Disintegrin and metalloproteinase domain-containing protein 17 (Homo sapiens) (P78536 whole entry, the tested form may be a part): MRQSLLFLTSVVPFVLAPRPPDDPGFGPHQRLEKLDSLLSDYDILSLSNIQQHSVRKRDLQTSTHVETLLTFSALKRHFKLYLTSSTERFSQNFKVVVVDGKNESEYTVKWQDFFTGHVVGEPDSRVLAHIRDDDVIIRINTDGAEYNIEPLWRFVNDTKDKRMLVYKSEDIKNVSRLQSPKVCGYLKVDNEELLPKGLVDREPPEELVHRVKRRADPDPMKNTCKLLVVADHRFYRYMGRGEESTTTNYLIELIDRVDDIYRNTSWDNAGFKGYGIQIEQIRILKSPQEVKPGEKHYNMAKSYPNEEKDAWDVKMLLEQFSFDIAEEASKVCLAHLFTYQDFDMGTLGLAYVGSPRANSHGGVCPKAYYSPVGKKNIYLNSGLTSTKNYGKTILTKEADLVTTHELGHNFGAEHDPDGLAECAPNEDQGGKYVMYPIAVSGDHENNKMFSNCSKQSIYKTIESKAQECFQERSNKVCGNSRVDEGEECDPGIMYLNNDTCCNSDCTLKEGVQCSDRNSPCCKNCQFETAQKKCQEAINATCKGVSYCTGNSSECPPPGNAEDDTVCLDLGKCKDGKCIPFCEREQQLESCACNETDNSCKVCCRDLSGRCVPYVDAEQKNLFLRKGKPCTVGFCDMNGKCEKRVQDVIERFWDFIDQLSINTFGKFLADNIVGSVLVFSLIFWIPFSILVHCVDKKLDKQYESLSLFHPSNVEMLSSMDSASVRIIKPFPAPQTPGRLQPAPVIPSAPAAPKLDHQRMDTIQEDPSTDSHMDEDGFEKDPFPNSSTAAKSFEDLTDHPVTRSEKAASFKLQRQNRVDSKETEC
How it was run: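 TACE catalytic domain (233-477) at 2 nM in 2.5 μM ZnCl2, 25 mM Tris-HCl, pH 8.0. Preincubated with peptide from 1 nM to 10 μM for 30 min at room temperature. Fluorogenic Mca/Dpa substrate then added to a final 3 μM. Fluorescence read every 2 min for 3 h (excitation 320 nm, emission 405 nm). Initial velocities fitted to log(inhibitor)–response with variable Hill slope.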

CC[C@H](C)[C@@H]1NC(=O)[C@@H]2CSSC[C@H](NC(=O)[C@H](CCCNC(=N)N)NC(=O)[C@@H]3CSSC[C@H](NC1=O)C(=O)N[C@@H]([C@@H](C)O)C(=O)N[C@@H](CCCNC(=N)N)C(=O)NCC(=O)N[C@@H](Cc1ccccc1)C(=O)N3)C(=O)N[C@@H](CC(C)C)C(=O)N[C@H]1CSSC[C@H](NC(=O)[C@H](C(C)C)NC(=O)CNC(=O)[C@H](CCCNC(=N)N)NC(=O)[C@H](CCCNC(=N)N)NC1=O)C(=O)N[C@@H](CCCNC(=N)N)C(=O)N2 (cyclo(GFCRCLCRRGVCRCICTR); disulfide 3-16, 5-14, 7-12)
inhibition [1]: Dose-dependent effect | pIC50 (Lethal factor [2]): 6.41 | pIC50 (Lethal factor [3]): 5.98 | Activity (HeLa): Non-Toxic | inhibition [4]: Dose-dependent effect
